Compound activity from PubChem BioAssay.
Hits are enriched below; roughly 2.3% of the tested compounds scored in any of these assays.
TRPC6 inhibitor = inhibitors of mouse TRPC6 channel | HEK293-TRPC6, membrane potential dye, ACh-evoked depolarization; hits give low values | B-score at 10 µM | Q61143 | AID 2553 | 310,000 tested, 1.1% active;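 active means B-score under library mean minus 3 SD, initial fluorescence not abnormally high, positive integrated signal ratio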;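 further: B-score derived from integrated fluorescence ratio over the kinetic read; more negative B-score means stronger inhibition of depolarization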
TRPC6 act = activators of mouse TRPC6 channel. Q61143. HEK293-TRPC6 membrane potential dye fluorescence; hits give high values. B-score at 10 µM. 310,000 tested, 0.13% active. AID 2550;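 active means B-score of the integrated fluorescence ratio above library mean plus 3 SD, and starting fluorescence ratio within library mean plus 5 SD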;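 further: higher score means more depolarization so channel activation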
TRPC4 inh = blocks the mouse TRPC4 cation channel. Q9QUQ5. HEK293 TRPC4beta/mu-opioid, DAMGO-evoked Fluo4 calcium flux; hits give low values. B-score at 10 µM. 300,000 tested, 0.39% active. AID 2247;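 active means B-score over 3 SD under the library average, no early fluorescence shift, positive overall ratio signal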
Target sequence (Q9QUQ5 whole entry, looked up): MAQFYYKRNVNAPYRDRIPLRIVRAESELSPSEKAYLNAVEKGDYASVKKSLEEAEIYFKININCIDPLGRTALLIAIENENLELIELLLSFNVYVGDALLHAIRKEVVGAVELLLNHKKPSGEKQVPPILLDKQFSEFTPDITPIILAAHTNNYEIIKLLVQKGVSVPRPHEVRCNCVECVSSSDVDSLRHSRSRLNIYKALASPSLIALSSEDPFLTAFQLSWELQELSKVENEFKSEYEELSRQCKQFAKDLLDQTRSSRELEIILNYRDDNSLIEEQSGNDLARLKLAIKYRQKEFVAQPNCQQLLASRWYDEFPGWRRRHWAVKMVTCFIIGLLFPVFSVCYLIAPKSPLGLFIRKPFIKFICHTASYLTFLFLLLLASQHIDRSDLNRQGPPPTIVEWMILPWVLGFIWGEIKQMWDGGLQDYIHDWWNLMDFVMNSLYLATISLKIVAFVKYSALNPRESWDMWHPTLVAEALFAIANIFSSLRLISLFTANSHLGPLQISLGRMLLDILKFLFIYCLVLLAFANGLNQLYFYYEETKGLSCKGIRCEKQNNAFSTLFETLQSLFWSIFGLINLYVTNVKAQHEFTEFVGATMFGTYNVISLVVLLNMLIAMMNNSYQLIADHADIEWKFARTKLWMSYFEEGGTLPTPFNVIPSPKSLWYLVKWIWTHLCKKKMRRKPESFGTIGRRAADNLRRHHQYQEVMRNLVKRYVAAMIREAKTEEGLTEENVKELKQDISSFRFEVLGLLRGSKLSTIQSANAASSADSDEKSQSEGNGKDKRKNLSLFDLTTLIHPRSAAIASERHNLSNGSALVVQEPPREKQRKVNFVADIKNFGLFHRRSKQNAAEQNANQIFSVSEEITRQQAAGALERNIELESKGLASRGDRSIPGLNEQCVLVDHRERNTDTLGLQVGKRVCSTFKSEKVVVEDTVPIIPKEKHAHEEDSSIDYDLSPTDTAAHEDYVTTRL
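Material: HEK293 cells with stable TRPC4beta plus mu-opioid receptor expression / Probe or stimulus: DAMGO in two steps, submaximal then maximal / Compound: single concentration per test compound / Technique: kinetic Fluo4 fluorescence imaging of calcium influx / Read-out: per-well B score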
TRPC4 agonist = TRPC4 (mouse) channel activation. Q9QUQ5. HEK293 TRPC4beta/mu-opioid, Fluo4 calcium fluorescence; hits give high values. B-score at 10 µM. 310,000 tested, 0.49% active;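 active means B-score above 5 SD of library B-scores, and initial fluorescence ratio not above library mean plus 5 SD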;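 further: positive B-score marks a calcium rise read as TRPC4 activation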
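System – HEK293 cells stably co-expressing mouse TRPC4beta and mu-opioid receptor · Signal – Fluo4 calcium-sensitive dye fluorescence, kinetic, 1 Hz baseline · Benchmarks – buffer (low) and maximal DAMGO (high) · Read-out – B score of integrated fluorescence ratio per well · Incubation – dye loading 45 min room temperature, 110 s kinetic read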
TRPC4 PAM = allosteric potentiators of mouse TRPC4 channel; HEK293 TRPC4beta/mu-opioid, DAMGO EC20, Fluo-4 Ca2+ flux; hits give high values; Q9QUQ5; B-score at 10 µM; 310,000 tested, 0.42% active;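 active means B-score of calcium response area above 5 SD of library B-scores, with initial fluorescence ratio within 5 SD of library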
TRPC4 sel inh 2 = mouse TRPC4 off-target activity of TRPC6 inhibitors, second screen; shares compounds with TRPC6 inhibitor; HEK293 TRPC4/MOR, membrane potential dye fluorescence; channel activated by saturating DAMGO dose; inhibition, % at 10 µM; 920 tested, 42% active; AID 2776;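 active means compounds whose fluorescence signal differed from control wells by over 3 SD, either direction, in both duplicate plates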
TRPC4 spec = tests whether TRPC6 inhibitors also affect mouse TRPC4 | shares compounds with TRPC6 inhibitor | HEK293 TRPC4/mu-opioid, membrane potential fluorescence | activity change, negative = inhibition, % at 10 µM | 920 tested, 61% active | AID 2777;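 active means rise or fall in signal beyond 3 SD of buffer-only wells in both replicate plates, either sign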;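 further: integrated kinetic ratio of fluorescence range over baseline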
HEK293 MPD ctr 2-1 = second check of TRPC6 inhibitor effects in parental HEK293 cells | shares compounds with TRPC6 inhibitor | parental HEK293 membrane potential dye fluorescence; maximal acetylcholine challenge after compound addition | signal change vs control, % at 10 µM | 920 tested, 31% active | AID 2779;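 active means membrane potential signal moving either way by over 3 SD of the maximum-effect control, in both duplicate plates, meaning non-specific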
HEK293 MPD ctr-1 = parental HEK293 nonspecific activity of TRPC6 inhibitors | shares compounds with TRPC6 inhibitor | parental HEK293 membrane potential dye fluorescence | membrane potential signal change, % at 10 µM | 920 tested, 60% active;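 active means membrane potential signal shifting up or down by more than 3 SD of buffer-only wells, on both duplicate plates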
HEK293 MPD ctr-2 = parental HEK293 nonspecific activity of TRPC6 modulators. shares compounds with TRPC6 inhibitor. 2,400 tested, 51% active. AID 488924. membrane potential dye fluorescence. membrane potential signal change, % at 10 µM;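 active means membrane potential signal moves up or down beyond 5 SD from buffer-only wells, on both duplicate plates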
HEK293 MPD ctr 2-2 = second check of TRPC6 modulator effects in parental HEK293 cells; shares compounds with TRPC6 inhibitor; membrane potential dye fluorescence; after compound, maximal acetylcholine stimulation; inhibition, % at 10 µM; 2,400 tested, 14% active; AID 488926;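 active means membrane potential signal drops by more than 5 SD from the mean control signal, in both duplicate plates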
TRPC4 ctr mod = selectivity of TRPC6 modulators against mouse TRPC4 | shares compounds with TRPC6 inhibitor | HEK293 TRPC4/mu-opioid, membrane potential fluorescence | 2,400 tested, 69% active | percent change from control (negative = decrease, positive = increase), % at 10 µM;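 active means membrane potential signal moved up or down beyond 5 SD of buffer control wells, in both duplicate plates, actives on both sides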
TRPC4/MOR inh 2 = second selectivity test of TRPC6 modulators against mouse TRPC4 | HEK293 TRPC4/mu-opioid, membrane potential dye fluorescence; stimulated with maximal-effect DAMGO | inhibition, % at 10 µM | 2,400 tested, 55% active | shares compounds with TRPC6 inhibitor;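 active means drop in membrane potential signal beyond 5 SD of the control wells in both duplicate plates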;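 further: TRPC4 counter screen for TRPC6 hits run under conditions tuned for TRPC6 not TRPC4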
TRPC6 inh conf = confirmation of mouse TRPC6 inhibitors | shares compounds with TRPC6 inhibitor | HEK293-TRPC6, membrane potential dye, ACh-evoked depolarization | inhibition, % at 10 µM | 3,300 tested, 43% active;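 active means fluorescence ratio falls more than 5 SD below the full-stimulation control mean, in both duplicate runs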;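 further: integrated fluorescence ratio of peak minus minimum over baseline after agonist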
TRPC6 act conf = mouse TRPC6 activator confirmation. 2,800 tested, 11% active. activation, % at 10 µM. AID 488961. shares compounds with TRPC6 inhibitor. HEK293-TRPC6 membrane potential dye fluorescence, FDSS;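 active means ratio signal rise beyond 5 SD above unstimulated control wells' mean, seen in both duplicate runs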
Each line names hits and unclear results; the compound was inactive in the other large screens (follow-up assays come after a bar, where shown).

O=C(c1ccccc1)N(c1ccccc1)C1C=CS(=O)(=O)C1 (centres undefined)	TRPC6 inhibitor -6.3 | HEK293 MPD ctr-2 inactive | HEK293 MPD ctr 2-2 inactive | TRPC4 ctr mod inactive | TRPC4/MOR inh 2 inactive | TRPC6 inh conf inactive | TRPC6 act conf inactive
CC(C)(C)c1ccc(OCc2ccc(C(=O)NCc3cccnc3)o2)cc1	none
CCN(Cc1ccncc1)C(=O)C(CO)c1ccccc1 (centres undefined)	TRPC6 inhibitor -5.66 | HEK293 MPD ctr-2 inactive | HEK293 MPD ctr 2-2 66.5% | TRPC4 ctr mod inactive | TRPC4/MOR inh 2 inactive | TRPC6 inh conf 81.5% | TRPC6 act conf inactive
COCCn1c(SCC(=O)N(C(C)C)C(C)C)nnc1-c1cc2ccccc2cc1O	TRPC6 inhibitor -5.1 | HEK293 MPD ctr-2 inactive | HEK293 MPD ctr 2-2 inactive | TRPC4 ctr mod inactive | TRPC4/MOR inh 2 inactive | TRPC6 inh conf 42%
CCCSc1nc2cc(C)c(C)cc2n1CC(O)CO (centres undefined)	none
Cc1noc(C)c1CSCC(=O)N(C)CC(=O)Nc1ccccc1Br	none
CN(C)CCCNc1oc(-c2ccc(Cl)cc2)nc1C#N	none
COC(c1ccccc1)c1nnc(CCC(=O)N(C)Cc2cccc(-n3cccn3)c2)o1 (centres undefined)	TRPC6 act 16 | HEK293 MPD ctr-2 inactive | HEK293 MPD ctr 2-2 inactive | TRPC4 ctr mod 8.5% | TRPC4/MOR inh 2 inactive | TRPC6 inh conf inactive | TRPC6 act conf inactive
OC(C#CCN1CCCCC1)(c1ccccc1)c1ccccc1	TRPC6 inhibitor -7.5 | TRPC4 sel inh 2 inactive | TRPC4 spec 1.1% | HEK293 MPD ctr 2-1 -28% | HEK293 MPD ctr-1 2.4% | TRPC6 inh conf 81% | TRPC6 act conf inactive
CCOc1ccc(-n2c(-c3ccccc3)c[n+]3c2CCC3)cc1	TRPC6 inhibitor -6.31 | HEK293 MPD ctr-2 -58.0% | HEK293 MPD ctr 2-2 62.5% | TRPC4 ctr mod -13.0% | TRPC4/MOR inh 2 30.0% | TRPC6 inh conf 45.0% | TRPC6 act conf inactive
O=[N+]([O-])c1cc([N+](=O)[O-])c2c(=Nc3ccccc3)n(-c3ccccc3)n(O)c2c1	TRPC6 inhibitor -7.15 | TRPC4 sel inh 2 49.5% | TRPC4 spec -13.5% | HEK293 MPD ctr 2-1 inactive | HEK293 MPD ctr-1 -183.5% | TRPC6 inh conf inactive | TRPC6 act conf inactive
OC(C#CCN1CCCC1)(c1ccccc1)c1ccccc1	TRPC6 inhibitor -8.7 | TRPC4 sel inh 2 inactive | TRPC4 spec 2.5% | HEK293 MPD ctr 2-1 -14% | HEK293 MPD ctr-1 5.6% | TRPC6 inh conf 66%
c1csc(-c2nc(NCCCN3CCOCC3)c3ccccc3n2)c1	TRPC6 inhibitor -7.19 | HEK293 MPD ctr-2 -179.5% | HEK293 MPD ctr 2-2 inactive | TRPC4 ctr mod -40.0% | TRPC4/MOR inh 2 71.5% | TRPC6 inh conf 68.0% | TRPC6 act conf inactive
CCN1CCN(c2cc(C)c3cc(NC(=O)CCC(=O)N4CCN(c5ccccc5)CC4)ccc3n2)CC1	none
CCCc1cc(NCCCCO)n2c(nc3ccccc32)c1C#N	none
Cc1cc(=O)n2c3ccccc3n(CC(O)CN3CCN(CCO)CC3)c2c1C#N (centres undefined)	none
COc1ccc(S(=O)(=O)NC(C)C(=O)Nc2ccc3c(c2)OCCO3)cc1OC (centres undefined)	TRPC6 inhibitor -6.1 | HEK293 MPD ctr-2 inactive | HEK293 MPD ctr 2-2 inactive | TRPC4 ctr mod inactive | TRPC4/MOR inh 2 inactive | TRPC6 inh conf inactive | TRPC6 act conf inactive
C=C1CCN([C@@H](Cc2ccccc2)C(=O)NCCCc2ccccc2)S(=O)(=O)c2ccccc21	none
O=c1[nH]c(-c2ccccc2)c(-c2ccccc2)nc1[N+](=O)[O-]	TRPC6 act 12 | HEK293 MPD ctr-2 inactive | HEK293 MPD ctr 2-2 inactive | TRPC4 ctr mod 16% | TRPC4/MOR inh 2 inactive | TRPC6 inh conf inactive | TRPC6 act conf 48%
CC(C#Cc1ccc2c(c1)COc1c3ccccc3nn1-2)OC(C)(C)C (centres undefined)	none
CC(C)C(O)(C#CCN1CCCCCC1)c1ccccc1 (centres undefined)	TRPC6 inhibitor -7.12 | TRPC4 sel inh 2 inactive | TRPC4 spec 13.0% | HEK293 MPD ctr 2-1 inactive | HEK293 MPD ctr-1 10.5% | TRPC6 inh conf 60.7%
COc1cccc2sc(N(CCN(C)C)C(=O)/C=C/c3cccs3)nc12	TRPC6 inhibitor -6 | HEK293 MPD ctr-2 inactive | HEK293 MPD ctr 2-2 inactive | TRPC4 ctr mod -9.5% | TRPC4/MOR inh 2 72% | TRPC6 inh conf 43% | TRPC6 act conf inactive
COc1ccccc1CN1CCN(C(CC(C)C)c2nnnn2Cc2cccs2)CC1 (centres undefined)	TRPC6 inhibitor -7.2 | TRPC4 sel inh 2 9.5% | TRPC4 spec 47% | HEK293 MPD ctr 2-1 231% | HEK293 MPD ctr-1 18% | TRPC6 inh conf inactive
CCOc1ccc(OCCOC(=O)CN2C(=O)NC3(CCCC3)C2=O)cc1	none
CC1=C(C(=O)OCC(C)C)C(c2cccc(F)c2)N2C(=O)C(C)SC2=N1 (centres undefined)	none
COc1ccccc1C(=O)NCC(c1cccnc1)N(C)C (centres undefined)	none
Cn1cc(CN(CCCN2CCOCC2)C(=S)Nc2cccc(Cl)c2)c2ccccc21	TRPC6 inhibitor -6.8 | TRPC4 sel inh 2 inactive | TRPC4 spec inactive | HEK293 MPD ctr 2-1 258% | HEK293 MPD ctr-1 inactive | TRPC6 inh conf inactive | TRPC6 act conf inactive
CC(C)(C)CNc1cc(N2CCCC2)ccc1[N+](=O)[O-]	none
C=CCNC(=O)[C@H]1N2C(=O)c3ccccc3C2SC1(C)C (some centres undefined)	none
O=C(NCc1ccc(Cl)cc1)C1CCC(CNS(=O)(=O)c2ccccc2)CC1 (centres undefined)	none
